Source: article PMC7359933 (Clinical and Translational Science, 2020)
Read-outs that look alike come from different tables or passages of the source. Marks after values point to notes of the source that are not given here.

Experiments:
healthy volunteers [1] = assay: Thorough QT/QTc study part 2: Holter ECG, Fridericia-corrected QT interval; assay type: in vivo, human; settings: for Mean difference vs. placebo (90% CI), msec ddQTcF: MOX 400 mg (C–D); for Mean change from baseline, msec ddQTcF: MOX 400 mg single dose (C)
Outline: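 Healthy subjects, randomized four-period crossover with 10-day washouts, fed: oral fostemsavir 1,200 mg q.d. or 2,400 mg b.i.d. for 7 days, placebo b.i.d., or single moxifloxacin 400 mg on day 7. Triplicate ECGs from 24-h Holter, read centrally. Baseline is the mean of day-1 predose readings; readings 0.5–22.25 h post-dose on day 7. Linear mixed model gives 90% CI; bound 10 msec; assay sensitivity >5 msec at 2–4 h.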

QTc interval = settings: cited from earlier work
healthy volunteers [2] = test system: healthy volunteers; design: species or system human; settings: final linear concentration‐ddQTcF model
dog = settings: nonclinical assessment of fostemsavir or TMR ref unpublished data; cited from earlier work
[3] = cited from earlier work
[4] = heavily treatment‐experienced HIV‐1 infected patients, fostemsavir 600 mg b.i.d., BRIGHTE (NCT02362503) ref 22; cited from earlier work
[5] = cited from earlier work; remark: listed apart in the source
[6] = cited from earlier work; remark: listed apart in the source
[7] = ritonavir 100 mg (q.d. or b.i.d.) ref 18, 21; cited from earlier work
[8] = cited from earlier work; remark: listed apart in the source

For `COc1c(N2C[C@@H]3CCCN[C@@H]3C2)c(F)cc2c(=O)c(C(=O)O)cn(C3CC3)c12` [MOX, moxifloxacin, reference compound], the “Mean difference vs. placebo (90% CI), msec ddQTcF” value (healthy volunteers [1]; day 7, 0.5 hour) was 0.42 (–1.73, 2.58) msec, the “Mean difference vs. placebo (90% CI), msec ddQTcF” value (healthy volunteers [1]; day 7, 1 hour) was 2.95 (0.80, 5.10) msec and the “Mean difference vs. placebo (90% CI), msec ddQTcF” value (healthy volunteers [1]; day 7, 2 hour) was 8.69 (6.57, 10.82)^a msec. For the same compound, the “Mean difference vs. placebo (90% CI), msec ddQTcF” value (healthy volunteers [1]; day 7, 3 hour) was 10.43 (8.32, 12.54)^b msec, the “Mean difference vs. placebo (90% CI), msec ddQTcF” value (healthy volunteers [1]; day 7, 4 hour) was 10.33 (8.22, 12.44)^c msec and the “Mean difference vs. placebo (90% CI), msec ddQTcF” value (healthy volunteers [1]; day 7, 5 hour) was 8.83 (6.72, 10.94) msec. The “Mean difference vs. placebo (90% CI), msec ddQTcF” value (healthy volunteers [1]; day 7, 6 hour) was 7.98 (5.87, 10.09) msec, the “Mean difference vs. placebo (90% CI), msec ddQTcF” value (healthy volunteers [1]; day 7, 8 hour) was 8.05 (5.94, 10.17) msec and the “Mean difference vs. placebo (90% CI), msec ddQTcF” value (healthy volunteers [1]; day 7, 10 hour) was 8.96 (6.85, 11.07) msec. The “Mean difference vs. placebo (90% CI), msec ddQTcF” value (healthy volunteers [1]; day 7, 11.5 hour) was 8.75 (6.64, 10.86) msec, the “Mean difference vs. placebo (90% CI), msec ddQTcF” value (healthy volunteers [1]; day 7, 14 hour) was 7.55 (5.44, 9.66) msec and the “Mean difference vs. placebo (90% CI), msec ddQTcF” value (healthy volunteers [1]; day 7, 15 hour) was 5.64 (3.52, 7.75) msec. For the same compound, the “Mean difference vs. placebo (90% CI), msec ddQTcF” value (healthy volunteers [1]; day 7, 16 hour) was 6.92 (4.81, 9.03) msec, the “Mean difference vs. placebo (90% CI), msec ddQTcF” value (healthy volunteers [1]; day 7, 22.25 hour) was 6.19 (4.08, 8.30) msec and the “Mean change from baseline, msec ddQTcF” value (healthy volunteers [1]; day 7, 0.5 hour) was “–7.12 msec”. The “Mean change from baseline, msec ddQTcF” value (healthy volunteers [1]; day 7, 1 hour) was “–4.82 msec”, the “Mean change from baseline, msec ddQTcF” value (healthy volunteers [1]; day 7, 2 hour) was “–1.93 msec” and the “Mean change from baseline, msec ddQTcF” value (healthy volunteers [1]; day 7, 3 hour) was 0.40 ms. The “Mean change from baseline, msec ddQTcF” value (healthy volunteers [1]; day 7, 4 hour) was 3.30 ms, the “Mean change from baseline, msec ddQTcF” value (healthy volunteers [1]; day 7, 5 hour) was 4.16 ms and the “Mean change from baseline, msec ddQTcF” value (healthy volunteers [1]; day 7, 6 hour) was “–0.81 msec”. For the same compound, the “Mean change from baseline, msec ddQTcF” value (healthy volunteers [1]; day 7, 8 hour) was “–0.74 msec”, the “Mean change from baseline, msec ddQTcF” value (healthy volunteers [1]; day 7, 10 hour) was 5.78 ms and the “Mean change from baseline, msec ddQTcF” value (healthy volunteers [1]; day 7, 11.5 hour) was 1.83 ms. The “Mean change from baseline, msec ddQTcF” value (healthy volunteers [1]; day 7, 14 hour) was 0.60 ms, the “Mean change from baseline, msec ddQTcF” value (healthy volunteers [1]; day 7, 15 hour) was 1.49 ms and the “Mean change from baseline, msec ddQTcF” value (healthy volunteers [1]; day 7, 16 hour) was 5.41 ms. For the same compound, the “Mean change from baseline, msec ddQTcF” value (healthy volunteers [1]; day 7, 22.25 hour) was 2.73 ms and the “lower bound of multiplicity‐adjusted 90% CI of ddQTcF (assay sensitivity)” value (healthy volunteers [1]; moxifloxacin 400 mg, at 2, 3, and 4 hours) was “above 5 msec”.
In the case of `Cc1cc(/C=C/C#N)cc(C)c1Nc1ccnc(Nc2ccc(C#N)cc2)n1` [rilpivirine], the “QTc prolongation, one‐sided 95% CI upper bound” value (QTc interval; supratherapeutic dose 75 mg ref 11) is given as 15.3 ms and the “QTc prolongation, one‐sided 95% CI upper bound” value (QTc interval; therapeutic dose 25 mg ref 11) is given as 8.2 ms.
With `COc1cnc(-n2cnc(C)n2)c2[nH]cc(C(=O)C(=O)N3CCN(C(=O)c4ccccc4)CC3)c12` [TMR, temsavir] the “relationship of ddQTcF with plasma TMR concentration” value (healthy volunteers [1]; graphical assessment, part 2 data) was “positive linear relationship”, the “Intercept θ1, bootstrap parameter estimate for n = 1,000 (90% CI)” value (healthy volunteers [2]) was “–0.727 (–2.500, 1.072) msec” and the “Intercept θ1, population mean estimate (% RSE)” value (healthy volunteers [2]) was “–0.783 (139) msec”. For the same compound, the “Slope θ2, bootstrap parameter estimate for n = 1,000 (90% CI)” value (healthy volunteers [2]) was 0.00126 (0.0011, 0.00142) msec per ng/mL TMR, the “Slope θ2, population mean estimate (% RSE)” value (healthy volunteers [2]) was 0.00126 (7.9) msec per ng/mL TMR and the “maximum observed TMR concentrations indicating cardiovascular liability” value (dog) was ≥ 3,600 ng/mL. The membrane permeability [3] was “good”, the “geometric mean TMR peak plasma concentration (Cmax)” value [4] was 1,770 ng/mL and the “effect of renal impairment on Cmax” value [5] was “no effect”. The “influence of hepatic impairment on Cmax” value [6] was less than 1.72 fold.
For `CC(C)c1nc(CN(C)C(=O)N[C@H](C(=O)N[C@@H](Cc2ccccc2)C[C@H](O)[C@H](Cc2ccccc2)NC(=O)OCc2cncs2)C(C)C)cs1` [ritonavir], the “increase in TMR plasma Cmax” value [7] is listed as 45–53%.
For `CC(C)c1nc(CN(C)C(=O)N[C@@H](CCN2CCOCC2)C(=O)N[C@H](CC[C@H](Cc2ccccc2)NC(=O)OCc2cncs2)Cc2ccccc2)cs1` [cobicistat], the “increase in Cmax compared to without concomitant cobicistat” value ([8]; coadministration with cobicistat ref 21, 22) is given as 1.71 fold and the “increase in TMR plasma Cmax” value ([8]; cobicistat 150 mg q.d. ref 18, 21) is given as 71%.
